Test results reported in ChEMBL document CHEMBL1124879, “Inotropic "A" ring substituted sulmazole and isomazole analogues” (1990).

What was measured:
Cavia porcellus [1] = species: Cavia porcellus; assay: In vitro concentration required to give a 50% increase in basal contractile force in an isolated paced guinea pig papillary muscle preparation at 1mM; i = 'inactive'; assay type: functional; details: Muscle tissue
Summary of the method: (§1)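 Isolated guinea pig papillary muscle, loaded at 500 mg, in Krebs-Henseleit with 2.5 mM Ca2+, gassed 95% O2-5% CO2, 34 °C. Paced with 1-ms rectangular pulses at 1.5 Hz, 20% above threshold voltage. Isometric tension recorded. Preparations not contracting uniformly after 60 min were rejected. pA50 is the -log concentration giving a 50% rise in basal force. Top concentrations tested were 0.2, 1 or 5 mM.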

Canis familiaris [2] = species: Canis familiaris; assay: The effective dose to produce a maximum increase in dP/dt diastolic blood pressure and heart rate; assay type: functional, Canis lupus familiaris, Artery
Summary of the method: (§2)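 Anesthetized open-chest beagle dogs, 8.5-13 kg, thiopentone induction, α-chloralose/pentobarbitone maintenance, single iv bolus at 0.1 mL/kg. Heart rate taken by tachograph. Doses (mg/kg iv) giving a 50% rise in dP/dt, a 30% fall in diastolic pressure and a 10% rise in heart rate were calculated from mean dose-response data.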

Canis familiaris [3] = assay: Maximum percentage change in dP/dt, diastolic blood pressure and heart rate produced by the compound at a dose 0.3 mg/kg; assay type: functional, Canis lupus familiaris, Artery
Summary of the method: (§3)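 Beagle dogs of either sex, 8.5-13 kg, anesthetized and open-chest. Induction with thiopentone sodium 30 mg/kg iv, then maintenance with α-chloralose 15 mg/kg plus pentobarbitone 6 mg/kg via a femoral vein cannula. Single iv bolus at 0.1 mL/kg, with vehicle bolus in every animal. Body temperature held at 37-38 °C. Maximal % change recorded for dP/dt, diastolic blood pressure and heart rate.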

Canis familiaris [4] = species: Canis familiaris; assay: The effective dose to produce the 30%decrease in diastolic blood pressure.; assay type: functional, Canis lupus familiaris, Artery; summary of the method: as §2
Cavia porcellus [5] = species: Cavia porcellus; assay: In vitro concentration required to give a 50% increase in basal contractile force in an isolated paced guinea pig papillary muscle preparation; assay type: functional, Muscle tissue; summary of the method: as §1
Canis familiaris [6] = assay: Maximum percentage decrease in diastolic blood pressure produced by the compound at a dose 1 mg/kg; assay type: functional, Canis lupus familiaris, Artery; summary of the method: as §3
Canis familiaris [7] = assay: Maximum percentage increase in heart rate produced by the compound at a dose 0.3 mg/kg; assay type: functional, Canis lupus familiaris; summary of the method: as §3
Canis familiaris [8] = species: Canis familiaris; assay: The effective dose was measured to produce the 10%increase in heart rate.; assay type: functional, Canis lupus familiaris; summary of the method: as §2
Cavia porcellus [9] = species: Cavia porcellus; assay: In vitro concentration required to give a 50% increase in basal contractile force in an isolated paced guinea pig papillary muscle preparation at 5mM; i = 'inactive'; assay type: functional; details: Muscle tissue; summary of the method: as §1
Canis familiaris [10] = assay: Maximum percentage increase in heart rate produced by the compound at a dose of 3 mg/kg; assay type: functional, Canis lupus familiaris; summary of the method: as §3
Canis familiaris [11] = assay: Maximum percentage change in dP/dt, diastolic blood pressure and heart rate produced by the compound at a dose of 3.0 mg/kg; assay type: functional, Canis lupus familiaris, Artery; summary of the method: as §3
Canis familiaris [12] = assay: Maximum percentage decrease in diastolic blood pressure produced by the compound at a dose of 3.0 mg/kg; assay type: functional, Canis lupus familiaris, Artery; summary of the method: as §3
Canis familiaris [13] = assay: Maximum percentage change in dP/dt, diastolic blood pressure and heart rate produced by the compound at a dose 3.0 mg/kg; assay type: functional, Canis lupus familiaris, Artery; summary of the method: as §3
Canis familiaris [14] = species: Canis familiaris; assay: The effective dose to produce the 30%decrease in diastolic blood pressure; assay type: functional, Canis lupus familiaris, Artery; summary of the method: as §2
Canis familiaris [15] = species: Canis familiaris; assay: The effective dose was measured to produce the 10%increase in heart rate; assay type: functional, Canis lupus familiaris; summary of the method: as §2
Cavia porcellus [16] = species: Cavia porcellus; assay: In vitro concentration required to give a 50% increase in basal contractile force in an isolated paced guinea pig papillary muscle preparation at 0.2mM; i = 'inactive'; assay type: functional; details: Muscle tissue; summary of the method: as §1
Canis familiaris [17] = assay: Maximum percentage decrease in diastolic blood pressure produced by the compound at a dose 3 mg/kg; assay type: functional, Canis lupus familiaris, Artery; summary of the method: as §3
Canis familiaris [18] = assay: Maximum percentage change in dP/dt, diastolic blood pressure and heart rate produced by the compound at a dose of a mg/kg; assay type: functional, Canis lupus familiaris, Artery; summary of the method: as §3

For `COc1ccc(-c2nc3cc(C(C)=O)c[nH]c-3n2)c(OC)c1`, the pA50 (Cavia porcellus [1]) was “Weak inotropic effects”.
`COc1cc([S+](C)[O-])ccc1-c1nc2cnccc2[nH]1` (stereo not given) [ISOMAZOLE] gave an ED50 (Canis familiaris [2]) of 0.05 mg/kg, a Max increase (Canis familiaris [3]) of 88% and an ED30 DBP (Canis familiaris [4]) of 0.16 mg/kg. For the same compound, the pA50 (Cavia porcellus [5]) was 4.64, the Max decrease (Canis familiaris [6]) was 43% and the Max increase (Canis familiaris [7]) was 15%. The ED10 HR (Canis familiaris [8]) was 0.056 mg/kg.
With `COc1cc([S+](C)[O-])ccc1-c1nc2cc(Cl)c[nH]c-2n1` (stereo not given) the pA50 (Cavia porcellus [5]) was 3.61.
In the case of `COc1ccc(-c2nc3cc[nH]cc-3n2)c(OC)c1`, the pA50 (Cavia porcellus [5]) is reported as 4.01.
Work on `COc1cc([S+](C)[O-])ccc1-c1nc2c(OC)cncc2[nH]1` (stereo not given) yielded a pA50 (Cavia porcellus [5]) of 3.
Work on `COc1ccc(-c2nc3cc(N)c[nH]c-3n2)c(OC)c1` yielded a pA50 (Cavia porcellus [5]) of 4.8.
`COc1ccc(-c2nc3c(N)cncc3[nH]2)c(OC)c1` was tested, and the pA50 (Cavia porcellus [9]) was “Weak inotropic effects”.
`COc1cc([S+](C)[O-])ccc1-c1nc2cc(N)c[nH]c-2n1` (stereo not given) gave a Max increase (Canis familiaris [10]) of 15%, an ED50 (Canis familiaris [2]) of 0.5 mg/kg and an ED30 DBP (Canis familiaris [4]) greater than 3 mg/kg. For the same compound, the Max increase (Canis familiaris [11]) was 87%, the Max decrease (Canis familiaris [12]) was 25% and the pA50 (Cavia porcellus [5]) was 4.01. It also gave an ED10 HR (Canis familiaris [8]) of 1.41 mg/kg.
`COc1cc([S+](C)[O-])ccc1-c1nc2cccnc2[nH]1` (stereo not given) [SULMAZOLE] gave a Max increase (Canis familiaris [10]) of 20%, a Max increase (Canis familiaris [13]) of 73% and an ED50 (Canis familiaris [2]) of 0.8 mg/kg. It also gave a Max decrease (Canis familiaris [12]) of 36%, a pA50 (Cavia porcellus [5]) of 4.7 and an ED30 DBP (Canis familiaris [14]) of 1 mg/kg. For the same compound, the ED10 HR (Canis familiaris [15]) was 0.5 mg/kg.
In the case of `COc1cc([S+](C)[O-])ccc1-c1nc2[nH]ccc(OC)c-2n1` (stereo not given), the pA50 (Cavia porcellus [5]) is reported as 4.1.
With `COc1c[nH]c2nc(-c3ccc([S+](C)[O-])cc3OC)nc-2c1` (stereo not given) the pA50 (Cavia porcellus [5]) was 3.63.
With `CNc1[nH]ccc2nc(-c3ccc(OC)cc3OC)nc1-2` the pA50 (Cavia porcellus [1]) was “Weak inotropic effects”.
`COc1cc([S+](C)[O-])ccc1-c1nc2c(N)cncc2[nH]1` (stereo not given) was tested, and the pA50 (Cavia porcellus [5]) was 3.72.
With `COc1cc([S+](C)[O-])ccc1-c1nc2cc(C)c[nH]c-2n1` (stereo not given) the pA50 (Cavia porcellus [5]) was 3.73.
`COc1cc([S+](C)[O-])ccc1-c1nc2cc(O)c[nH]c-2n1` (stereo not given) showed a pA50 (Cavia porcellus [5]) of 3.75.
For `COc1ccc(-c2nc3c(C)nccc3[nH]2)c(OC)c1`, the pA50 (Cavia porcellus [16]) was “Weak inotropic effects”.
`COc1ccc2[nH]c(-c3ccc([S+](C)[O-])cc3OC)nc2n1` (stereo not given) was tested, and the pA50 (Cavia porcellus [5]) was 3.
For `COc1cc2[nH]c(-c3ccc([S+](C)[O-])cc3OC)nc2cn1` (stereo not given), the pA50 (Cavia porcellus [5]) was 3.76.
For `COc1cc(SC)ccc1-c1nc2c(N)cncc2[nH]1`, the pA50 (Cavia porcellus [1]) was “Weak inotropic effects”.
With `COc1cc([S+](C)[O-])ccc1-c1nc2c(OC)nccc2[nH]1` (stereo not given) the ED50 (Canis familiaris [2]) was 0.13 mg/kg, the ED30 DBP (Canis familiaris [4]) was 0.2 mg/kg and the Max decrease (Canis familiaris [17]) was 70%. For the same compound, the Max increase (Canis familiaris [18]) was 125%, the pA50 (Cavia porcellus [5]) was 3.91 and the Max increase (Canis familiaris [7]) was 10%. It also gave an ED10 HR (Canis familiaris [8]) of 0.28 mg/kg.
`COc1ccc(-c2nc3ccc[nH]c-3n2)c(OC)c1` showed a pA50 (Cavia porcellus [5]) of 5.08.
